# Published values collected from several papers.
# Compare with care: the assays were run in different laboratories.
# CTSB: Cathepsin B (CTSB, Homo sapiens, UniProt P07858)
# CDK2 with cyclin E1: Cyclin-dependent kinase 2, with cyclin E1 (CDK2, Homo sapiens, UniProt P24941)
# Genome polyprotein protease: Genome polyprotein, protease (ZIKV, UniProt A0A024B7W1)
Compound,target,observed,mode,technique,pH,IC50 [µM]
CCCCCCCCCCCCCCCCOC[C@H](COP(=O)([O-])OCC[N+](C)(C)C)OC(C)=O,"Platelet-activating factor receptor (PTAFR, Homo sapiens, UniProt P25105)",ligand displacement,,radioligand,,0.00025
C[C@H]1COCCN1c1nc(NCc2cccnc2C(F)(F)F)c2cccnc2n1,"Sodium channel protein type 5 subunit alpha (SCN5A, Homo sapiens, UniProt Q14524)",ion current,inhibitor,,,> 33
CC(C)C[C@H](NC(=O)[C@H]1O[C@@H]1C(=O)O)C(=O)NCCCCN=C(N)N,CTSB,enzyme activity,inhibitor,,,0.004
N#Cc1cc(F)cc(NS(=O)(=O)c2ccc(S(=O)(=O)F)c3c2CCCC3)c1,"RALB (Homo sapiens, UniProt P11234, Y82F)",cell-free assay,inhibitor,fluorescence,,69
COc1c(-c2ccc3c(c2)OCO3)oc2c(ccc3occc32)c1=O,CDK2 with cyclin E1,enzyme activity,inhibitor,ADP detection,,> 100
CC1=NCCc2c1[nH]c1cc(O)ccc21,"Receptor-type tyrosine-protein phosphatase C (PTPRC, Homo sapiens, UniProt P08575)",enzyme activity,inhibitor,fluorescence,,14
CC(C)C[C@H]1C(=O)N2CCC[C@H]2[C@]2(O)O[C@](NC(=O)[C@@H]3C=C4c5cccc6[nH]c(Br)c(c56)C[C@H]4N(C)C3)(C(C)C)C(=O)N12,"5-hydroxytryptamine receptor 7 (HTR7, Homo sapiens, UniProt P34969)",cAMP,antagonist,,,0.08
CC(C)[C@H](NC(=O)[C@H](CCCNC(=N)N)NC(=O)N[C@@H](Cc1ccccc1)C(=O)O)C(=O)N[C@H](C=O)CCCNC(=N)N,CTSB,enzyme activity,inhibitor,fluorescence,pH 5.5,0.00822
N=C1CCCN1Cc1[nH]c(=O)[nH]c(=O)c1F,"Thymidine phosphorylase (Homo sapiens, UniProt P19971)",enzyme activity,inhibitor,,,0.009
COc1cc2oc(-c3ccc(O)c(O)c3)cc(=O)c2c(O)c1O,Genome polyprotein protease,enzyme activity,inhibitor,,pH 8.5,5
C[C@H](N)Cn1ncc2ccc3c(c21)CCCO3,"Alpha-1A adrenergic receptor (Adra1a, Rattus norvegicus, UniProt P43140)",ligand displacement,,radioligand,,100
C[C@@H]1O[C@@H](OC[C@H]2O[C@@H](Oc3c(-c4ccc(O)c(O)c4)oc4cc(O)cc(O)c4c3=O)[C@H](O)[C@@H](O)[C@@H]2O)[C@H](O)[C@H](O)[C@H]1O,Genome polyprotein protease,enzyme activity,inhibitor,FRET,pH 7,104
COc1c(-c2ccccc2)oc2c(ccc3occc32)c1=O,CDK2 with cyclin E1,enzyme activity,inhibitor,ADP detection,,> 10
COc1cc(NC(=O)C(=O)[C@H](CC(C)C)NC(=O)[C@H](CC(C)C)NC(=O)[C@H](CC(C)C)NC(=O)OCc2ccccc2)cc(OC)c1,"Proteasome component C5/PSMB5, chymotrypsin-like site (Homo sapiens, UniProt P20618+P28074)",enzyme activity in cells,inhibitor,,,0.0251
COCCn1c2nc(=O)n(-c3ccccc3)c(=O)c-2nc2ccccc21,"Genome polyprotein, methyltransferase (ZIKV, UniProt A0A024B7W1)",enzyme activity,inhibitor,TR-FRET,,6.8
